Experimental data: the RNAGym collection of RNA variant scans (doi:10.1101/gad.245936.114)
This sample holds only a part of the variants without activity.

B1: tRNA (parent)
chain: CUCUCGGUAGCCAAGUUGGUUUAAGGCGCAAGACUUUAAUUUAUCACUACGAAAUCUUGAGAUCGGGCGUUCGACUCGCCCCCGGGAGAUUUUUUCCUCGAGCAA

Variants of: B1
Assay: nonsense suppression (GFP-seq) (ratio to wild type); higher = more function; SUP4oc tRNA, yeast GFP reporter sort-seq
Outline: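 Sorted GFP/RFP bins of yeast were each Illumina-sequenced with a phred ≥30 cutoff; the cells held a genome-integrated ochre-suppressor tRNA variant from a library with ~3% random mutations, a galactose-driven GFP ochre reporter, and RFP. Culture was in raffinose/galactose medium containing 80 mg/L adenine. Nonsense suppression, termed GFPSEQ, is the median GFP/RFP of the bins weighted by each variant's estimated cell share per bin, relative to the unmutated parent tRNA, for variants reaching ≥100 reads and ≥30 cells.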

Variant | nonsense suppression
C1G G73A | 0.0631
C1U G19U G28C U57C G84A | ≤ 0.026
U2C C80A | ≤ 0.026
U2C U55A | ≤ 0.026
U2C U21C | 0.203
C1A A30G G85A | 0.0742
C3A G18C G86A | ≤ 0.026
C1A C5G | ≤ 0.026
C1U U2G U20G C29A | ≤ 0.026
C1G A54C | 0.0309
U2C U55C U58G | ≤ 0.026
U2C C68U A87G | 1.13
C1A C81U | 0.045
C1A C81G | ≤ 0.026
U2C A9C C75A | 0.038
C3A C34A U58A | ≤ 0.026
U2A A31C A62C G78U A87U | ≤ 0.026
U2G A74C | ≤ 0.026
C1U G26A U57C | ≤ 0.026
U2A A30U | 0.031
U2C A24G A31C A60C C82A G85C | ≤ 0.026
C1A G19U U55A | ≤ 0.026
C1A G10U G61A A62C G73C | ≤ 0.026
C1U A9G | 0.0262

Variant | nonsense suppression
U2A C3G C27G C29G A33U | ≤ 0.026
C1U G26A G69U C79U | ≤ 0.026
C1U U55G U58G | ≤ 0.026
C3G C11A C81G | ≤ 0.026
C1A G19C A31G A60U U71A C72G G84U | ≤ 0.026
C3A U4A A62G | ≤ 0.026
C3A U20G G28U U57C G61C A74U G78C C79A | ≤ 0.026
U2A C81U | 0.0376
C3G G7C U55A | ≤ 0.026
C1U A9U A13C C64U | ≤ 0.026
C1U A9U A24C A30U A33G | ≤ 0.026
C3A U58G U76A | ≤ 0.026
U2G U58G C83G | ≤ 0.026
U2A G15A G66C G85U | ≤ 0.026
U2G C11A A74C G84C | ≤ 0.026
U2G C83G | ≤ 0.026
C1G A9G C11A U21A A30C G78A | ≤ 0.026
C3A U57A C80U A89U | ≤ 0.026
C1G A9C G18U U71G | ≤ 0.026
U2A A23C | ≤ 0.026
C3A U22C G26U C80A | ≤ 0.026
C3G C77A C83A | ≤ 0.026
C1U A14U | ≤ 0.026
C1G A14U C77U | ≤ 0.026

Variant | nonsense suppression
C1A A23C C77A | ≤ 0.026
C1G C3G G25A C27U | ≤ 0.026
C1A U4G C11U | ≤ 0.026
U2C A13U C72A | ≤ 0.026
U2C G78A | 0.0386
C3U A9G | 0.195
U2C U16G | 0.168
U2A G86A | ≤ 0.026
C3G A13U | 0.0541
C1U G26U C34G | ≤ 0.026
C1U G15C G26C | ≤ 0.026
C1U G66A | 0.254
C1A U8A U55C A89U | ≤ 0.026
C1U A62G C80A | ≤ 0.026
C1U C34U G85C | ≤ 0.026
U2C C79G | ≤ 0.026
C1U A13C A30C C77U A89C | ≤ 0.026
U2G G85U | 0.0411
U2G G85A | ≤ 0.026
C3G A9G G59U | ≤ 0.026
C1A C12G U58A | ≤ 0.026
U2G A9U | 0.0677
C3G G7A C56G C79G | 0.783
U2C G61U | 0.122

Variant | nonsense suppression
U2C G61C | 0.0279
U2A A24G G25A | ≤ 0.026
C3G G28A U55C G86U G88U | ≤ 0.026
C3A A33U | ≤ 0.026
U2C G18C G25U A54C U57C G61U U70G | ≤ 0.026
U2G G78U | 0.0774
C3G G65C C79U | ≤ 0.026
U2C C12G A24C A62U C79A | ≤ 0.026
C1A U17G U20G | ≤ 0.026
C1A C56G A62U C80G C82A | ≤ 0.026
U2C C75U | 0.206
U2C U63G G73A | ≤ 0.026
C3U A9U A30G A54U G67A | ≤ 0.026
C3A C29G A60C C81G | ≤ 0.026
U2G A13U | 0.0638
U2A U22G C29A C34A | 0.221
C1U U20A G73C | 0.722
C1G G6U G66U G73U | ≤ 0.026
C3A A23C G26A U58A G78C | ≤ 0.026
C3A C5G U57C U70A C80A | ≤ 0.026
U2G A33C A60U G73C | ≤ 0.026
U2G A23U | ≤ 0.026
U2G G32C | ≤ 0.026
U2C A23G | 0.0274

Variant | nonsense suppression
U2C U20C | 0.0975
U2C C3U C12U G15A | ≤ 0.026
C3A C12G G18U U20G G61U U70G C75G | ≤ 0.026
C3A U20A G28A | ≤ 0.026
C3G G61C | 0.0292
C1G U20G A23U C27A U76A G88U | ≤ 0.026
C3G A54C | 0.0677
U2A C27U A31G U57C | ≤ 0.026
C1U G18A | ≤ 0.026
U2G G6C A89C | ≤ 0.026
C1U G78A | 0.0525
C1U G69C G73C | ≤ 0.026
C3A G28U G65C | ≤ 0.026
C3A G86C | ≤ 0.026
U2C A13U | 0.0357
C1U C12G | 0.327
C1U C12A | ≤ 0.026
C1U C12U | ≤ 0.026
U2C A60C C75U | ≤ 0.026
C1U A54U G88A | 0.209
U2G C11U U55G A60U C82G G86C G88U | ≤ 0.026
C3A G66C | ≤ 0.026
C1U G18A U21G C27U | ≤ 0.026
C1U C3U C12U | ≤ 0.026

Variant | nonsense suppression
C1G C27A U55G | ≤ 0.026
U2C U57A | 0.0292
C1G A87G | ≤ 0.026
U2G G6C G18A G67C G86A A87G | ≤ 0.026
U2G G6C G18A G67C G86A A87U | ≤ 0.026
U2A G19C | ≤ 0.026
U2A A13U | 0.0284
U2A A13C | ≤ 0.026
C3G A30G C34G U55G G69C C79A | ≤ 0.026
C1U G32U U55A A62C G67C | ≤ 0.026
C1U U63C | ≤ 0.026
C3G U16G G66A | ≤ 0.026
C1G A33G U55C U71G G78C | ≤ 0.026
C1U U4G C5U A31G C81A | ≤ 0.026
C1U U4A | 0.0473
C3A A23G G25U C72A | ≤ 0.026
U2G G10C G15U C29U A31U | ≤ 0.026
U2A C68U | 0.18
U2A C12A | ≤ 0.026
C3G A30G U58A | ≤ 0.026
C1U C3A U8A U17C | ≤ 0.026
U2A G32U C34U | ≤ 0.026
C3A G25C U63A | ≤ 0.026
C3A C29A A54U | ≤ 0.026

Variant | nonsense suppression
C1A A30C | ≤ 0.026
C3U A14G C80G | ≤ 0.026
U2C A60U | 0.194
U2C A60C | 0.0359
U2C G28U | ≤ 0.026
U2C C56U | ≤ 0.026
U2C C56G | ≤ 0.026
U2C C56A | ≤ 0.026
U2C U21C U57G | ≤ 0.026
C3A A9G C64G | ≤ 0.026
C1A U71C C77G | ≤ 0.026
C1G C29A C34U | ≤ 0.026
C3U A13U C34G | ≤ 0.026
U2G A87U | 0.655
C3G U20C | 0.0788
C1A U21C G73A | ≤ 0.026
C3G G59A G78U A87U | ≤ 0.026
U2G C12A | ≤ 0.026
U2G G19U A31U C83A G84A | ≤ 0.026
C1A A9U C68G U76A C81A | ≤ 0.026
C1U U35A C77A G84U | ≤ 0.026
C3A G78A | 0.0776
U2G U8A C12A A30G G59U G88C | ≤ 0.026
